Experimental data gathered from unrelated publications.
Compare with care: the assays were run in different laboratories.
Target: Vascular endothelial growth factor receptor 2 (KDR, Homo sapiens, UniProt P35968)

SMILES | effect on | mode | technique | endpoint | value
C=CC(=O)Nc1cccc(CN2C(=O)N(c3c(Cl)c(OC)cc(OC)c3Cl)Cc3cnc(NCCCCN(CC)CC)nc32)c1 | binding |  | competition with immobilised ligand | Kd | 210 nM
Cc1cc(Nc2cc3ncccc3c(N[C@@H]3C[C@H]4CC[C@@H](C3)N4CCC#N)n2)n[nH]1 | binding |  | competition with immobilised ligand | Kd | 620 nM
CNC(=O)c1cc2c(Oc3ccc(NC(=O)C4(C(=O)Nc5ccc(F)cc5)CC4)cc3)ccnc2cc1OC | enzyme activity | inhibitor | radiometric | IC50 | 6 nM
CC(C)(C)n1nc(-c2ccc3nc(OC4CC4)ccc3c2)c(C(N)=O)c1N | cell-free assay |  |  | IC50 | 450 nM
Cc1ccc(C(=O)Nc2ccc(Oc3cc4cnn(C)c4cc3-c3cn[nH]c3)c(F)c2)c(=O)n1-c1ccc(F)cc1 | phosphorylation in cells | inhibitor | AlphaScreen | IC50 | 347 nM
Cc1cc(Nc2cc(CN3CCOCC3)c3nc(C)c(Cc4ccc(Cl)cc4F)n3n2)n[nH]1 | enzyme activity | inhibitor | TR-FRET | IC50 | 109 nM
CN1CCN(c2ccc(Nc3ncc4cc(C#N)c(=O)n(C5CCCC5)c4n3)cc2)CC1 | enzyme activity | inhibitor |  | IC50 | 56.8 nM
CC(C)(C)n1nc(-c2cnc3cc(OC4CC4)ccc3c2)c(C(N)=O)c1N | cell-free assay |  |  | IC50 | 1090 nM
